Results from ChEMBL document CHEMBL1128440 (J Med Chem, 1995).
Values joined by “and” are separate entries in the source; they are usually repeats but may differ in a detail not shown here. Equal entries are not always repeated.

Legend:
Rattus norvegicus [1] = organism: Rattus norvegicus; assay: Tissue biodistribution into estrogen-primed immature female rat muscle at 3 hr time interval; format: ADME, organism-based; conditions: in vivo
Outline: (§1)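 Immature female Sprague-Dawley rats (25 days old, ≈50 g, five per time point) primed with estradiol, 5 μg sc daily for 2 days in 50% ethanol/sunflower seed oil, used 24 h after the last injection. The 18F-labeled ligand was given iv by tail vein in 10% ethanol/saline. Decapitated at 1 or 3 h; blood and organs weighed and gamma-counted. Reported as %ID/g ± SD, n = 5.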

Rattus norvegicus [2] = organism: Rattus norvegicus; assay: Tissue biodistribution into estrogen-primed immature female rat uterus/blood at 3 hr time interval; format: ADME, organism-based; conditions: in vivo; outline: as §1
Rattus norvegicus [3] = organism: Rattus norvegicus; assay: Tissue biodistribution into estrogen-primed immature female rat brain at 1 hr time interval; format: ADME, organism-based; conditions: in vivo; outline: as §1
Rattus norvegicus [4] = organism: Rattus norvegicus; assay: Tissue biodistribution into estrogen-primed immature female rat bone at 1 hr time interval; format: ADME, organism-based, Bone element; conditions: in vivo; outline: as §1
[5] = Partition coefficient (logP); format: physicochemical; conditions: octanol/water
Outline: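 log P(o/w) (octanol/water) estimated by a reversed-phase HPLC method.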

Rattus norvegicus [6] = organism: Rattus norvegicus; assay: Tissue biodistribution into estrogen-primed immature female rat ovaries at 1 hr low time interval; format: ADME, organism-based, Female gonad; conditions: in vivo; outline: as §1
Rattus norvegicus [7] = organism: Rattus norvegicus; assay: Tissue biodistribution into estrogen-primed immature female rat liver at 3 hr time interval; format: ADME, organism-based; conditions: in vivo; outline: as §1
Rattus norvegicus [8] = organism: Rattus norvegicus; assay: Tissue biodistribution into estrogen-primed immature female rat uterus/muscle at 3 hr time interval; format: ADME, organism-based; conditions: in vivo
Rattus norvegicus [9] = organism: Rattus norvegicus; assay: Tissue biodistribution into estrogen-primed immature female rat blood at 3 hr time interval; format: ADME, organism-based; conditions: in vivo; outline: as §1
Rattus norvegicus [10] = organism: Rattus norvegicus; assay: Tissue biodistribution into estrogen-primed immature female rat fat at 1 hr blocked time interval; format: ADME, organism-based, Adipose tissue; conditions: in vivo; outline: as §1
Rattus norvegicus [11] = organism: Rattus norvegicus; assay: Tissue biodistribution into estrogen-primed immature female rat lung at 1 hr low time interval; format: ADME, organism-based; conditions: in vivo; outline: as §1
Rattus norvegicus [12] = organism: Rattus norvegicus; assay: Tissue biodistribution into estrogen-primed immature female rat lung at 1 hr time interval; format: ADME, organism-based; conditions: in vivo; outline: as §1
Rattus norvegicus [13] = organism: Rattus norvegicus; assay: Tissue biodistribution into estrogen-primed immature female rat ovaries at 3 hr time interval; format: ADME, organism-based, Female gonad; conditions: in vivo; outline: as §1
Rattus norvegicus [14] = organism: Rattus norvegicus; assay: Tissue biodistribution into estrogen-primed immature female rat kidney at 1 hr time interval; format: ADME, organism-based; conditions: in vivo; outline: as §1
Rattus norvegicus [15] = organism: Rattus norvegicus; assay: Tissue biodistribution into estrogen-primed immature female rat uterus at 3 hr time interval; format: ADME, organism-based; conditions: in vivo; outline: as §1
Rattus norvegicus [16] = organism: Rattus norvegicus; assay: Tissue biodistribution into estrogen-primed immature female rat blood at 1 hr low time interval; format: ADME, organism-based; conditions: in vivo; outline: as §1
Rattus norvegicus [17] = organism: Rattus norvegicus; assay: Tissue biodistribution into estrogen-primed immature female rat uterus/muscle at 1 hr time interval; format: ADME, organism-based; conditions: in vivo
Rattus norvegicus [18] = organism: Rattus norvegicus; assay: Tissue biodistribution into estrogen-primed immature female rat uterus/muscle at 1 hr low time interval; format: ADME, organism-based; conditions: in vivo; outline: as §1
Rattus norvegicus [19] = organism: Rattus norvegicus; assay: Tissue biodistribution into estrogen-primed immature female rat ovaries at 1 hr blocked time interval; format: ADME, organism-based; conditions: in vivo; outline: as §1
Rattus norvegicus [20] = organism: Rattus norvegicus; assay: Tissue biodistribution into estrogen-primed immature female rat muscle at 1 hr low time interval; format: ADME, organism-based; conditions: in vivo; outline: as §1
[21] = molecular target: T1, Progesterone receptor (Homo sapiens) (UniProt P06401); assay: Nonspecific binding affinity against progesterone receptor was estimated relative to compound R5020
T1 sequence (whole entry): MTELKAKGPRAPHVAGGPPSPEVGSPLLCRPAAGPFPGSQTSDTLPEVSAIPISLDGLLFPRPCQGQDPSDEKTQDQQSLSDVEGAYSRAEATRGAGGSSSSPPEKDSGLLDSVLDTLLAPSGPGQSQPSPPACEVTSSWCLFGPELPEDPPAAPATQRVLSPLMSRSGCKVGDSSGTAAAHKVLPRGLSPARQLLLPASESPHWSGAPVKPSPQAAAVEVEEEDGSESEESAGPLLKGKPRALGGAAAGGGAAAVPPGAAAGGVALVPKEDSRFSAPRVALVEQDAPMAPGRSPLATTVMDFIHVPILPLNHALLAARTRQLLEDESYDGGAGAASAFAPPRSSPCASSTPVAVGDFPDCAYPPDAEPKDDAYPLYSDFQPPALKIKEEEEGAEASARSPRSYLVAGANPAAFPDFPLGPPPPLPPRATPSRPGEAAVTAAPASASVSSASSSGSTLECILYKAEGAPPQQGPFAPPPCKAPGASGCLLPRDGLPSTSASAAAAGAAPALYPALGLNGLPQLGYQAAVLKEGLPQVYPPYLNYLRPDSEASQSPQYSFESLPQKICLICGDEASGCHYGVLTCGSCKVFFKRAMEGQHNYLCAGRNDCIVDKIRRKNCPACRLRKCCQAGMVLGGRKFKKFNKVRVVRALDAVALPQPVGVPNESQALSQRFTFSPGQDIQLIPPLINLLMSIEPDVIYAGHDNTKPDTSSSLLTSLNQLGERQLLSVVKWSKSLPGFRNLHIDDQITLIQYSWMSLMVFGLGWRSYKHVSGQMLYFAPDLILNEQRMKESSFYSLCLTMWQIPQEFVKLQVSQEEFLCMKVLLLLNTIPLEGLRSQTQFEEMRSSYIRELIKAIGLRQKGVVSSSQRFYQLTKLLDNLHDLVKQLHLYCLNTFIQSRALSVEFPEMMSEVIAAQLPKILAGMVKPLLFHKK

Rattus norvegicus [22] = organism: Rattus norvegicus; assay: Tissue biodistribution into estrogen-primed immature female rat uterus at 1 hr low time interval; format: ADME, organism-based; conditions: in vivo; outline: as §1
Rattus norvegicus [23] = organism: Rattus norvegicus; assay: Tissue biodistribution into estrogen-primed immature female rat liver at 1 hr time interval; format: ADME, organism-based; conditions: in vivo; outline: as §1
Rattus norvegicus [24] = organism: Rattus norvegicus; assay: Tissue biodistribution into estrogen-primed immature female rat lung at 1 hr blocked time interval; format: ADME, organism-based; conditions: in vivo; outline: as §1
Rattus norvegicus [25] = organism: Rattus norvegicus; assay: Tissue biodistribution into estrogen-primed immature female rat fat at 3 hr time interval; format: ADME, organism-based, Adipose tissue; conditions: in vivo; outline: as §1
Rattus norvegicus [26] = organism: Rattus norvegicus; assay: Tissue biodistribution into estrogen-primed immature female rat uterus/blood at 1 hr blocked time interval; format: ADME, organism-based; conditions: in vivo; outline: as §1
Rattus norvegicus [27] = organism: Rattus norvegicus; assay: Tissue biodistribution into estrogen-primed immature female rat blood at 1 hr time interval; format: ADME, organism-based; conditions: in vivo; outline: as §1
Rattus norvegicus [28] = organism: Rattus norvegicus; assay: Tissue biodistribution into estrogen-primed immature female rat uterus at 1 hr time interval; format: ADME, organism-based; conditions: in vivo; outline: as §1
Rattus norvegicus [29] = organism: Rattus norvegicus; assay: Tissue biodistribution into estrogen-primed immature female rat uterus/blood at 1 hr time interval; format: ADME, organism-based; conditions: in vivo; outline: as §1
Rattus norvegicus [30] = organism: Rattus norvegicus; assay: Tissue biodistribution into estrogen-primed immature female rat blood at 1 hr blocked time interval; format: ADME, organism-based; conditions: in vivo; outline: as §1
Rattus norvegicus [31] = organism: Rattus norvegicus; assay: Tissue biodistribution into estrogen-primed immature female rat uterus/blood at 1 hr low time interval; format: ADME, organism-based; conditions: in vivo; outline: as §1
Rattus norvegicus [32] = organism: Rattus norvegicus; assay: Tissue biodistribution into estrogen-primed immature female rat fat at 1 hr time interval; format: ADME, organism-based, Adipose tissue; conditions: in vivo; outline: as §1
Rattus norvegicus [33] = organism: Rattus norvegicus; assay: Tissue biodistribution into estrogen-primed immature female rat ovaries at 1 hr time interval; format: ADME, organism-based, Female gonad; conditions: in vivo; outline: as §1
Rattus norvegicus [34] = organism: Rattus norvegicus; assay: Tissue biodistribution into estrogen-primed immature female rat fat at 1 hr low time interval; format: ADME, organism-based, Adipose tissue; conditions: in vivo; outline: as §1
Rattus norvegicus [35] = organism: Rattus norvegicus; assay: Tissue biodistribution into estrogen-primed immature female rat lung at 3 hr time interval; format: ADME, organism-based; conditions: in vivo; outline: as §1
Rattus norvegicus [36] = organism: Rattus norvegicus; assay: Tissue biodistribution into estrogen-primed immature female rat kidney at 1 hr low time interval; format: ADME, organism-based; conditions: in vivo; outline: as §1
Rattus norvegicus [37] = organism: Rattus norvegicus; assay: Tissue biodistribution into estrogen-primed immature female rat brain at 1 hr blocked time interval; format: ADME, organism-based; conditions: in vivo; outline: as §1
Rattus norvegicus [38] = organism: Rattus norvegicus; assay: Tissue biodistribution into estrogen-primed immature female rat bone at 1 hr low time interval; format: ADME, organism-based, Bone element; conditions: in vivo; outline: as §1
Rattus norvegicus [39] = organism: Rattus norvegicus; assay: Tissue biodistribution into estrogen-primed immature female rat uterus/muscle at 1 hr blocked time interval; format: ADME, organism-based; conditions: in vivo; outline: as §1
Rattus norvegicus [40] = organism: Rattus norvegicus; assay: Tissue biodistribution into estrogen-primed immature female rat kidney at 1 hr blocked time interval; format: ADME, organism-based; conditions: in vivo; outline: as §1
Rattus norvegicus [41] = organism: Rattus norvegicus; assay: Tissue biodistribution into estrogen-primed immature female rat liver at 1 hr low time interval; format: ADME, organism-based; conditions: in vivo; outline: as §1
Rattus norvegicus [42] = organism: Rattus norvegicus; assay: Tissue biodistribution into estrogen-primed immature female rat muscle at 1 hr blocked time interval; format: ADME, organism-based; conditions: in vivo; outline: as §1
Rattus norvegicus [43] = organism: Rattus norvegicus; assay: Tissue biodistribution into estrogen-primed immature female rat brain at 1 hr low time interval; format: ADME, organism-based; conditions: in vivo; outline: as §1
Rattus norvegicus [44] = organism: Rattus norvegicus; assay: Tissue biodistribution into estrogen-primed immature female rat liver at 1 hr blocked time interval; format: ADME, organism-based; conditions: in vivo; outline: as §1
Rattus norvegicus [45] = organism: Rattus norvegicus; assay: Tissue biodistribution into estrogen-primed immature female rat uterus at 1 hr blocked time interval; format: ADME, organism-based; conditions: in vivo; outline: as §1
Rattus norvegicus [46] = organism: Rattus norvegicus; assay: Tissue biodistribution into estrogen-primed immature female rat kidney at 3 hr time interval; format: ADME, organism-based; conditions: in vivo; outline: as §1
Rattus norvegicus [47] = organism: Rattus norvegicus; assay: Tissue biodistribution into estrogen-primed immature female rat brain at 3 hr time interval; format: ADME, organism-based; conditions: in vivo; outline: as §1
Rattus norvegicus [48] = organism: Rattus norvegicus; assay: Tissue biodistribution into estrogen-primed immature female rat bone at 1 hr blocked time interval; format: ADME, organism-based, Bone element; conditions: in vivo; outline: as §1
Rattus norvegicus [49] = organism: Rattus norvegicus; assay: Tissue biodistribution into estrogen-primed immature female rat bone at 3 hr time interval; format: ADME, organism-based, Bone element; conditions: in vivo; outline: as §1
Rattus norvegicus [50] = organism: Rattus norvegicus; assay: Tissue biodistribution into estrogen-primed immature female rat muscle at 1 hr time interval; format: ADME, organism-based; conditions: in vivo; outline: as §1

## C[C@]12CCC3C(CCC4=CC(=O)CC[C@@H]43)C1C[C@H]1OC(c3ccco3)O[C@]12C(=O)CF (stereo partly specified)
Rattus norvegicus [1]
  Injected dose/g: 0.26%
Rattus norvegicus [2]
  uterus/blood ratio: 48
Rattus norvegicus [3]
  Injected dose/g: 0.57%
Rattus norvegicus [4]
  Injected dose/g: 1.11%
[5]
  logP: 4.11
[5]; read-out: logP
  logP: 3.87
Rattus norvegicus [6]
  Injected dose/g: 2.13%
Rattus norvegicus [7]
  Injected dose/g: 1.65%
Rattus norvegicus [8]
  ratio: 32.2
Rattus norvegicus [9]
  Injected dose/g: 0.19%
Rattus norvegicus [10]
  Injected dose/g: 2.4%
Rattus norvegicus [11]
  Injected dose/g: 1.51%
Rattus norvegicus [12]
  Injected dose/g: 2.38%
Rattus norvegicus [13]
  Injected dose/g: 2.62%
Rattus norvegicus [14]
  Injected dose/g: 1.66%
Rattus norvegicus [15]
  Injected dose/g: 7.83%
Rattus norvegicus [16]
  Injected dose/g: 0.35%
Rattus norvegicus [17]
  Uterus to muscle uptake ratio: 11.63%
Rattus norvegicus [18]
  Injected dose/g: 12.85%
Rattus norvegicus [19]
  Injected dose/g: 1.65%
Rattus norvegicus [20]
  Injected dose/g: 0.41%
[21]
  NSB: 0.83 and 1.06
Rattus norvegicus [22]
  Injected dose/g: 5.18%
Rattus norvegicus [23]
  Injected dose/g: 2.4%
Rattus norvegicus [24]
  Injected dose/g: 1.16%
Rattus norvegicus [25]
  Injected dose/g: 2.36%
Rattus norvegicus [26]
  uterus/blood ratio: 3.68
Rattus norvegicus [27]
  Injected dose/g: 0.38%
Rattus norvegicus [28]
  Injected dose/g: 6.8%
Rattus norvegicus [29]
  Uterus to blood concentration ratio: 18.18%
Rattus norvegicus [30]
  Injected dose/g: 0.46%
Rattus norvegicus [31]
  Injected dose/g: 14.95%
Rattus norvegicus [32]
  Injected dose/g: 2.16%
Rattus norvegicus [33]
  Injected dose/g: 2.76%
Rattus norvegicus [34]
  Injected dose/g: 2.15%
Rattus norvegicus [35]
  Injected dose/g: 0.31%
Rattus norvegicus [36]
  Injected dose/g: 1.14%
Rattus norvegicus [37]
  Injected dose/g: 0.49%
Rattus norvegicus [38]
  Injected dose/g: 0.99%
Rattus norvegicus [39]
  uterus/muscle ratio: 2.34
Rattus norvegicus [40]
  Injected dose/g: 1.72%
Rattus norvegicus [41]
  Injected dose/g: 1.81%
Rattus norvegicus [42]
  Injected dose/g: 0.71%
Rattus norvegicus [43]
  Injected dose/g: 0.4%
Rattus norvegicus [44]
  Injected dose/g: 2.49%
Rattus norvegicus [45]
  Injected dose/g: 1.68%
Rattus norvegicus [46]
  Injected dose/g: 0.73%
Rattus norvegicus [47]
  Injected dose/g: 0.18%
Rattus norvegicus [48]
  Injected dose/g: 1.29%
Rattus norvegicus [49]
  Injected dose/g: 1.3%
Rattus norvegicus [50]
  Injected dose/g: 0.59%
